From ChEMBL document CHEMBL4145471, “New 1,5 and 2,5-disubstituted tetrazoles-dependent activity towards surface barrier of Candida albicans” (Eur J Med Chem, 2018) come the findings set out here.

The structures appear in SMILES notation. Calls of active or inactive are those of the source. The rule behind the calls is not given here.

By residual activity is commonly meant what remains of the control signal, in per cent.

The subject of data set [1] is Candida albicans. The data set is described as follows: Induction of apoptosis in Candida albicans ATCC 90028 protoplast assessed as early apoptotic cells at 16 ug/ml after 18 hrs Annexin V-FITC/propidium iodide staining based flow cytometry ( Rvb = 0.13 +/- 0.06%). The data set is classed as functional.
Data set [2] relates to Candida albicans. The data set is described as follows: Induction of necrosis in Candida albicans ATCC 90028 biofilms assessed as loss of cell membrane integrity at 16 ug/ml after 18 hrs by propidium iodide/acridine orange staining based confocal laser scanning microscopic analysis. Type of data set: functional, organism-based. An outline of the steps:
(§1)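 Caco-2-free model: the TR146 epithelial layer, 21 days post-seeding on filter inserts, was inoculated with 1.0–1.2×10^5/mL log-phase ATCC 90028 yeast. Biofilms were treated at 256, 16 or 0.0313 µg/mL for 18–48 h at 37°C in 5% CO2 and washed with PBS. Unfixed cells were stained with propidium iodide (5 µg/mL) and acridine orange, then imaged by confocal laser scanning microscopy.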

The test system of data set [3] is Candida albicans. The experiment in a line: Induction of necrosis in Candida albicans ATCC 90028 protoplast at 16 ug/ml after 18 hrs Annexin V-FITC/propidium iodide staining based flow cytometry (reference value: 40.48 +/- 16.81%). The data set is classed as functional. A general note: Flow cytometry measures light scatter and fluorescence of single cells or particles in a stream.

Data set [4] deals with Candida albicans. The experiment in a line: Synergistic antifungal activity against Candida albicans ATCC 90028 at 5 ug/ml after 48 hrs in presence of 10 ug/ml fluconazol by checkerboard assay relative to control. The data set is classed as functional. The procedure, abridged: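 Checkerboard in C. albicans ATCC 90028, inoculum prepared per CLSI M27-A3 in RPMI. Fluconazole serially diluted 80-1.25 µg/mL across the plate against the partner compound at 80-1.25 µg/mL final. Incubated 48 h at 35°C. Metabolic activity read by XTT reduction at 475 nm (660 nm reference), given as % of the untreated growth control.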

For data set [5], the system named is Candida albicans. The data set is described as follows: Induction of apoptosis in Candida albicans ATCC 90028 protoplast assessed as viable cells at 16 ug/ml after 18 hrs Annexin V-FITC/propidium iodide staining based flow cytometry ( Rvb = 59.19 +/- 11%). The data set is classed as functional.
Data set [6] deals with Candida albicans. The experiment in a line: Antifungal activity against Candida albicans ATCC 90028 assessed as reduction in cell adherence to human Caco2 cells at 16 ug/ml preincubated for 2 hrs followed by compound washout and resuspended in RPMI medium measured after 18 hrs by colony counting assay relative to control. The data set is classed as functional. Details: scale not given: the % may be the effect or the level left. The procedure, abridged:
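Yeasts grown 18 h in YEPD at 30°C, then exposed at 10^4/mL to compound in RPMI for 2 h at 35°C with shaking. Washed twice in PBS, resuspended in RPMI and added to Caco-2 monolayers (18 h culture in EMEM/10% FCS) for 2 h at 37°C, 5% CO2. Non-adherent cells rinsed off, Caco-2 lysed with water, and adherent yeasts counted as colonies on Sabouraud agar after 18 h at 30°C. Expressed as % of cells added versus untreated; three experiments.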

In data set [7] the test system is Candida albicans. The experiment in a line: Induction of apoptosis in Candida albicans ATCC 90028 protoplast assessed as late apoptotic cells at 16 ug/ml after 18 hrs Annexin V-FITC/propidium iodide staining based flow cytometry ( Rvb = 0.20 +/- 0.28%). The data set is classed as functional.
Data set [8] is described as follows: Toxicity in Galleria mellonella larvae assessed as survival at 0.0313 ug/ml after 96 hrs relative to control. To be noted: in vivo. Type of data set: organism-based. An outline of the steps: (§2)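 Uninfected larvae, groups of 10, injected with compound in RPMI at 256, 16 or 0.0313 µg/mL; PBS-injected larvae as controls. Kept at 37°C in darkness up to 96 h, monitored daily; death is no response to physical stimuli. Mobility, cocoon formation, melanization and survival scored as health index. Three independent experiments, samples in duplicate; Wilcoxon signed-rank test vs control.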

Data set [9] in a line: Toxicity in Galleria mellonella larvae assessed as survival at 16 ug/ml after 96 hrs relative to control. Type of data set: organism-based. The following applies: in vivo. An outline of the steps:
as §2

The subject of data set [10] is Candida albicans. The experiment in a line: Antifungal activity against Candida albicans ATCC 90028 assessed as inhibition of metabolic activity at 2.5 ug/ml after 48 hrs in presence of 80 ug/ml fluconazol by XTT assay relative to control. The data set is classed as functional. The following applies: values are per cent of control. The procedure, abridged:
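C. albicans ATCC 90028 in checkerboard: fluconazole serial dilutions (80-1.25 µg/mL) crossed with tetrazole (80-1.25 µg/mL final), M27-A3 inoculum in RPMI 1640, 35°C for 48 h. Metabolic activity measured by XTT reduction, read at 475 nm (660 nm reference). Activity expressed relative to untreated growth control absorbance.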
For orientation: Tetrazolium assays rely on reduction of a dye to a coloured formazan, in cell work by metabolically active cells.

The subject of data set [11] is Candida albicans. The experiment in a line: Antifungal activity against Candida albicans ATCC 90028 assessed as metabolic activity at 1.25 ug/ml after 48 hrs in presence of 1.25 ug/ml fluconazol by XTT assay relative to control. The following applies: ATCC 90028, 48 h.
For data set [12], the system named is Candida albicans. The experiment in a line: Antifungal activity against Candida albicans ATCC 90028 assessed as metabolic activity at 20 ug/ml after 48 hrs in presence of 80 ug/ml fluconazol by XTT assay relative to control.
A short description of data set [13]: Toxicity in Galleria mellonella larvae assessed as survival at 256 ug/ml after 96 hrs relative to control. The following applies: in vivo. The data set is classed as organism-based. An outline of the steps:
as §2

Data set [14] relates to Candida albicans. The data set is described as follows: Induction of early apoptosis in Candida albicans ATCC 90028 biofilms at 256 ug/ml after 18 hrs by propidium iodide/acridine orange staining based confocal laser scanning microscopic analysis. The data set is classed as functional, organism-based. The procedure, abridged:
as §1

The subject of data set [15] is Candida albicans. The data set is described as follows: Antifungal activity against Candida albicans ATCC 90028 assessed as growth inhibition at 100 ug/ml after 7 days in presence of sorbitol by M27-A3 microdilution method. Type of data set: functional, organism-based. An outline of the steps: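 Osmotic protection variant of M27-A3. Tetrazoles serially diluted (1.04-400 µg/mL) in Sabouraud dextrose broth; inoculum 1.7×10^3 CFU/mL in SDB with sorbitol at 0.8 M final. Plates at 35°C, read visually and at OD405 after 2 and 7 days; triplicate.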
(In general: Broth dilution looks for growth in wells or tubes with falling amounts of substance.)

The subject of data set [16] is Candida albicans. The data set is described as follows: Antifungal activity against Candida albicans ATCC 90028 assessed as metabolic activity at 80 ug/ml after 48 hrs in presence of 2.5 ug/ml fluconazol by XTT assay relative to control.
Data set [17] relates to Candida albicans. The data set is described as follows: Antifungal activity against Candida albicans ATCC 90028 assessed as total FIC index at 80 ug/ml in presence of fluconazol after 48 hrs by checkerboard-based XTT assay. Type of data set: functional. The procedure, abridged: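 Checkerboard against strain ATCC 90028, inoculum per M27-A3: fluconazole 80-1.25 µg/mL on one axis, tetrazole 80-1.25 µg/mL on the other. Plates at 35°C for 48 h, then XTT metabolic reduction read at 475 nm (660 nm reference). Activity is the drop in mean absorbance against untreated growth control. FICs and their summed FIC index are taken at 50% reduction in metabolic activity.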

Data set [18] deals with Candida albicans. The data set is described as follows: Synergistic antifungal activity against Candida albicans ATCC 90028 at 1.25 ug/ml after 48 hrs in presence of 2.5 ug/ml fluconazol by checkerboard assay relative to control. The data set is classed as functional. An outline of the steps: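 Checkerboard microdilution (M27-A3) on C. albicans ATCC 90028 in RPMI 1640: fluconazole (80-1.25 µg/mL) crossed with tetrazole (80-1.25 µg/mL final), incubated at 35°C for 48 h. Growth by OD405 at 18 and 48 h, endpoint taken as 100% inhibition. FIC index = sum of the two agents' FICs; <1 synergism, >1 antagonism.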

Take `CCOC(=O)CCn1nnc(-c2ccccc2)n1`: the Activity was 0.1% in the data set on Candida albicans [1]; 97.03% with Candida albicans [3]; 1.67% in the data set with Candida albicans [5]; 65.41% with Candida albicans [6]; 1.2% in the data set on Candida albicans [7]. Also, the outcome in the data set on Candida albicans [2] and in the data set with Candida albicans [14] was Active. Besides, the “growth inhibition (GI)” value in the data set with Candida albicans [4] was 99.57%. Also, the survival at 96 h in data set [8], in [9] and in data set [13] was 100% each time. In the data set with Candida albicans [10], the residual activity was determined as 72.63%. Moreover, in the data set with Candida albicans [11], the metabolic activity at 1.25 µg/mL was determined as 87%. The Metabolic activity stood at 94.76% in the data set with Candida albicans [12] and 64.31% in the data set on Candida albicans [16]. Further, the “growth inhibition (GI)” value in the data set with Candida albicans [15] was “Active”.
In the case of `ClCCCn1nnnc1-c1ccccc1Cl`, the Activity is 8% in the data set with Candida albicans [1], 89.92% in the data set on Candida albicans [3], 1.85% in the data set with Candida albicans [5] and 0.23% in the data set with Candida albicans [7]. Further, the “growth inhibition (GI)” value in the data set with Candida albicans [4] was found to be 99.66%; in the data set on Candida albicans [18], 99.64%. In addition, the survival at 96 h in data set [8], in data set [9] and in data set [13] was 100% throughout. The residual activity with Candida albicans [10] was 80.42%. In addition, the metabolic activity at 1.25 µg/mL in the data set on Candida albicans [11] came to 86.4%. In addition, the Metabolic activity was 81.77% with Candida albicans [12] and 59.43% in the data set with Candida albicans [16]. Moreover, in the data set on Candida albicans [15], the “growth inhibition (GI)” value was “inactive”. The “fractional inhibitory concentration index (FICI)” value in the data set on Candida albicans [17] is above 10.
For the compound `Cc1ccc(-c2nnn(CCCN3CCOCC3)n2)cc1`, the “growth inhibition (GI)” value with Candida albicans [4] is reported as 98.8%; in the data set with Candida albicans [18], 99.23%. Moreover, the Activity with Candida albicans [6] is on record as 14.18%. For the same compound, the residual activity with Candida albicans [10] is 84.01%. Further, in the data set with Candida albicans [11], the metabolic activity at 1.25 µg/mL worked out at 74.3%. The Metabolic activity with Candida albicans [12] was 69.42%; with Candida albicans [16], 78.22%. Further, the “fractional inhibitory concentration index (FICI)” value in the data set with Candida albicans [17] was above 6.25.
